Data taken from publication PMC4618641 (Pharmacology Research & Perspectives, 2015).
Entries after “also recorded” stand apart in the source; their conditions may differ.

Tests used:
[1] = system: DU145TXR cells; test: Potentiation assay; assay type: cell-based, human; conditions: 10 nmol/L - 25 μmol/L inhibitor, 48 h
Method in brief: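 Paclitaxel-selected DU145TXR (maintained in 10 nmol/L paclitaxel) seeded, then after 48 h co-treated 48 h with 500 nmol/L paclitaxel plus inhibitor at 10 nmol/L–25 μmol/L (400X DMSO solutions), triplicate wells; parallel run without paclitaxel. MTT read at 570 minus 720 nm. Survival relative to DMSO-treated wells without inhibitor; ≥6 replicates from ≥2 experiments. PC50 from a four-parameter variable-slope fit.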

[2] = system: DU145TXR cells; test: Dose-dependent sensitization to paclitaxel; assay type: cell-based, human; conditions: for Synergy with paclitaxel (isobologram): DU145TXR, 5, 10, 25 μmol/L compound
[3] = system: DU145 cells; test: Intrinsic cytotoxicity assay; assay type: cell-based, human; conditions: for IC50: Homo sapiens, DU-145, 48 h, read-out: IC50 (compound alone, estimated)
Method in brief: (§1)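 Cells seeded at 2 × 10^4 cells/mL, grown 48 h, then exposed 48 h to test compound at 0.05–50 μmol/L from 200X DMSO solutions, with DMSO controls (n = 12/plate). PBS rinse, then fresh medium for 24 h and MTT for 4 h; A570 minus A720, blank subtracted. Survival is relative to DMSO; ≥6 replicates, ≥2 experiments. IC50 from a four-parameter fit constrained 0–100. HFL1 grown in F-12K on collagen-treated surfaces.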

[4] = system: P-gp; conditions: in the presence of the transport substrate verapamil; ref Brewer et al. [2014]; cited from earlier work
[5] = system: P-gp; conditions: ref Brewer et al. [2014]; cited from earlier work
[6] = system: DU145TXR cells; test: Reversal of resistance to doxorubicin; assay type: cell-based, human; conditions: 25 μmol/L compound, data not shown
[7] = system: HFL1 cells; test: Intrinsic cytotoxicity assay; assay type: cell-based, human; conditions: for Decrease in cell viability: HFL1, 25 μmol/L compound, not shown; for IC50: Homo sapiens, HFL1, 48 h, read-out: IC50 (compound alone, estimated)
Method in brief: as §1

[8] = system: DU145TXR cells; test: Intrinsic cytotoxicity assay; assay type: cell-based, human; conditions: for IC50: Homo sapiens, 48 h, read-out: IC50 (compound alone, estimated)
Method in brief: as §1

[9] = system: DU145 human prostate cancer cells; test: MTT cell viability assay, chemotherapeutics on naïve DU145; assay type: cell-based
Method in brief: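 DU145 in RPMI-1640 with 10% FBS, seeded at 2 × 10^4 cells/mL, then after 48 h given a paclitaxel (or doxorubicin) range from 400X DMSO dilutions for 48 h. PBS rinse, fresh medium 24 h, then MTT 4 h; formazan dissolved in DMSO, read at 570 minus 720 nm. Survival relative to DMSO controls (n = 12/plate); ≥9 replicates from ≥3 experiments.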

[10] = system: DU145TXR cells; test: MTT cell viability assay, chemotherapeutics on multidrug-resistant DU145TXR; assay type: cell-based, human

| SMILES | Effect on sensitivity of DU145TXR to 500 nmol/L paclitaxel [1] | IC50 [3] | Inhibition of verapamil-stimulated ATP hydrolysis [4] | Effect on nucleotide binding (ESR, SL-ATP) [5] | Synergy with paclitaxel (isobologram) [2] | Resensitization to doxorubicin [6] | Decrease in cell viability [7] | IC50 [7] | IC50 [8] | further results |
| --- | --- | --- | --- | --- | --- | --- | --- | --- | --- | --- |
| COC(=O)c1ccc(C(c2c(O)oc3ccccc3c2=O)c2c(O)oc3ccccc3c2=O)cc1 [Compound 19, methyl 4-[bis(2-hydroxy-4-oxochromen-3-yl)methyl]benzoate] | no apparent effect | 99 µM | inhibit ATP hydrolysis | directly interfered with nucleotide binding |  |  |  |  |  | Effect on sensitivity of DU145TXR to 500 nmol/L paclitaxel ([1]; listed as compound 19): no effect on the toxicity of paclitaxel; Effect on cell viability in sensitization experiments ([2]; DU145TXR, paclitaxel, 5, 10, 25 μmol/L compound): did not show any effect on cell viability |
| Cc1cc(C)c(-c2cc(NC(=O)CSc3n[nH]c(C4CC4)n3)n(-c3ccccc3)n2)cc1C [Compound 29, 2-[(5-cyclopropyl-1H-1,2,4-triazol-3-yl)sulfanyl]-N-[2-phenyl-5-(2,4,5-trimethylphenyl)pyrazol-3-yl]acetamide] | strongly affected the sensitivity | 34 µM | inhibit ATP hydrolysis | did not affect nucleotide-binding characteristics | strong synergistic effect | resensitized the MDR prostate cancer cells to doxorubicin to levels that are comparable with the naïve DU145 cell line | 35% | 42 µM | 39 µM |  |
| CCC(C(=O)N1CCN(c2ccc(OC)cc2)CC1)n1nc(C)c2sc3ccccc3c2c1=O (centres unmarked) [Compound 34, 2-[1-[4-(4-methoxyphenyl)piperazin-1-yl]-1-oxobutan-2-yl]-4-methyl-[1]benzothiolo[2,3-d]pyridazin-1-one] | strongly affected the sensitivity | 44 µM | inhibit ATP hydrolysis | directly interfered with nucleotide binding | strong synergistic effect | resensitized the MDR prostate cancer cells to doxorubicin to levels that are comparable with the naïve DU145 cell line | 23% | 133 µM | 412 µM |  |
| CCOC(=O)C1(CCCc2ccccc2)CCCN(C(=O)c2ccc3c(c2)OCO3)C1 (centres unmarked) [Compound 45, ethyl 1-(1,3-benzodioxole-5-carbonyl)-3-(3-phenylpropyl)piperidine-3-carboxylate] | strongly affected the sensitivity | 41 µM | inhibit ATP hydrolysis | directly interfered with nucleotide binding | strong synergistic effect | resensitized the MDR prostate cancer cells to doxorubicin to levels that are comparable with the naïve DU145 cell line | 13% | 62 µM | 107 µM | Cells killed ([3]; DU145, 25 μmol/L compound, not shown): 31%; Cells killed ([8]; DU145TXR, 25 μmol/L compound, not shown): 36% |
| CC(=O)O[C@H]1C(=O)[C@@]2(C)[C@H]([C@H](OC(=O)c3ccccc3)[C@]3(O)C[C@H](OC(=O)[C@H](O)[C@@H](NC(=O)c4ccccc4)c4ccccc4)C(C)=C1C3(C)C)[C@]1(OC(C)=O)CO[C@@H]1C[C@@H]2O [Paclitaxel, paclitaxel] |  |  |  |  |  |  |  |  |  | Survival at 500 nmol/L paclitaxel [9]: < 10%; Survival at 500 nmol/L paclitaxel ([10]; DU145TXR): > 85%; IC50 ([10]; read-out: IC50 of chemotherapeutic alone, DU145TXR, 48 h incubation, MTT): 3.76 µM |
| COc1ccc(CCN(C)CCCC(C#N)(c2ccc(OC)c(OC)c2)C(C)C)cc1OC (centres unmarked) [Verapamil, verapamil, reference compound] |  | 75 µM |  |  |  |  |  |  | 207 µM |  |
| COc1cccc2c1C(=O)c1c(O)c3c(c(O)c1C2=O)C[C@@](O)(C(=O)CO)C[C@@H]3O[C@H]1C[C@H](N)[C@H](O)[C@H](C)O1 [doxorubicin] |  |  |  |  |  |  |  |  |  | Fold resistance (IC50 DU145TXR / IC50 DU145) ([10]; DU145TXR compared to DU145): over eightfold; also recorded: about eightfold |
